TDP2 inh – blocks human TDP2 phosphodiesterase activity. O95551. AID 720702. 370,000 tested, 0.34% active. inhibition, % at 12.8 µM. recombinant TDP2, T5PNP hydrolysis, p-nitrophenol absorbance 415 nm;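 active means inhibition above the mean of all tested compounds plus 3 SD, set per campaign, cut at about 25% in these data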;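 further: 0% = DMSO with enzyme and 100% = buffer with substrate but no TDP2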
Target sequence (O95551 whole entry, looked up): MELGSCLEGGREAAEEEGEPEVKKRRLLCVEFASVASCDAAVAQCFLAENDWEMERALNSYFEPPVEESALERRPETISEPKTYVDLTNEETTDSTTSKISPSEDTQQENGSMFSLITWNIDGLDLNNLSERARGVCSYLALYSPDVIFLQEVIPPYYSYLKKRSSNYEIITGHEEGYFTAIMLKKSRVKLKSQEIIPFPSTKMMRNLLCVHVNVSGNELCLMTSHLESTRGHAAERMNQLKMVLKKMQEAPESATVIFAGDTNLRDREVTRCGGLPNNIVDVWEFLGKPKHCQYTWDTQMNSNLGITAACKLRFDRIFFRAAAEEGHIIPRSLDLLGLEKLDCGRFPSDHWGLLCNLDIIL
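test system = human TDP2 enzyme | input = TDP2 enzyme at 120 nM final | medium = 50 mM Tris-HCl pH 7.5 with Mg2+, KCl, DTT, BSA | also added = T5PNP substrate, 5 mM | times = 2 h at 37 °C | technique = epi absorbance | benchmarks = high control without enzyme, low control DMSO plus TDP2 | replication = each compound tested once, singlicate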
Tn7 DDE FP – disrupts Tn7 cyclic peptide binding to fibrin D-Dimer-E complex; FP displacement of FITC-Tn7 peptide from fibrin DD(E); 0% = median of compound wells per plate; P02675; 370,000 tested, 0.13% active; inhibition, % at 8.3 µM;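 active means inhibition above the mean of compounds falling within the control limits plus 3 SD of them, cut at about 14% in these data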;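 further: 0% = plate median of compound wells and 100% = 10 µM Aha-Tn7 peptide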
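system = human fibrin DD(E) protein | quantity = DD(E) 2 µM final | medium = Tris/NaCl/CaCl2 buffer, pH 7.8 | also added = labelled Tn7 tracer, 0.1 µM | compound dosing = single point at 8.3 µM | timing = compound with protein 10 min, then 3 h after probe, room temperature | signal = FP measurement | benchmarks = Aha-Tn7 high control | repeats = one replicate per compound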
UHRF1 MBD2 ctr – blocks human UHRF1 binding to methylated DNA | 370,000 tested, 0.75% active | UHRF1 binding to methylated oligo, TR-FRET | Q96T88 | inhibition, % at 4.4 µM | AID 687016;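 further: UHRF1 SRA domain binding a hemimethylated CpG hairpin DNA probe; 0% = median of test compound wells and 100% = reference inhibitor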
DDE Tn6 FP inh – inhibitors of Tn6 peptide binding to human fibrin DD(E) | P02675 | Fibrin DD(E) TRITC-Tn6 fluorescence polarization displacement | inhibition, % at 8.3 µM | 370,000 tested, 0.21% active | AID 720509;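 active means inhibition above a per-campaign cutoff: mean of compounds within control limits plus 3 SD, cut at about 15% in these data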;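 further: 0% = median of all compound wells on the plate and 100% = blocking peptide control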
MBD2 DNA inh – MBD2-methylated oligo binding inhibition; inhibition, % at 4.4 µM; AID 686964; TR-FRET, MBD2 binding to methylated oligonucleotide; Q9UBB5; 370,000 tested, 0.31% active; in the data active means inhibition above about 13%
LEDGF integ inh – blocks HIV-1 LEDGF/p75-dependent DNA integration; 370,000 tested, 0.64% active; inhibition, % at 3.7 µM; AID 743269; TR-FRET IN-LEDGF/p75 DNA integration, Eu/Cy5;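 active means inhibition above the screen-wide mean plus 3 SD, cut at about 13% in these data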;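 further: signal is the Cy5 over europium emission ratio at 671 and 618 nm; 0% = plate median of compound wells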
UHRF1 DNA bind – inhibits human UHRF1 binding to methylated oligonucleotide, MBD2 counter-screen; TR-FRET; shares compounds with MBD2 DNA inh; 1,000 tested, 25% active; inhibition, % at 4.4 µM;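 further: UHRF1 SRA domain binding a labeled hemimethylated CpG hairpin DNA; 0% = vehicle only and 100% = reference inhibitor with vehicle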
MBD2 confirm – confirmation of human MBD2-DBD methylated oligonucleotide binding inhibitors; shares compounds with MBD2 DNA inh; TR-FRET MBD2-DBD binding to methylated oligonucleotide; inhibition, % at 4.4 µM; 1,000 tested, 26% active; AID 720531; in the data active means inhibition above about 14%
An asterisk follows results filed as active. Compounds with a hit are over-represented: about 1.9% of the library has one in this group of screens. Unless noted, no stated cut-off is given here; in the data, active means inhibition above about 21%; inactive means the rest.

`Nn1c(SCC(=O)N2c3ccccc3Sc3ccc(Cl)cc32)nnc1-c1cc(-c2ccc(F)cc2)n[nH]1` gave TDP2 inh -13, Tn7 DDE FP -6, UHRF1 MBD2 ctr 3, DDE Tn6 FP inh 3, MBD2 DNA inh 0 and LEDGF integ inh 6.
Screening COc1ccccc1C=NNC(=O)NN=Cc1ccccc1OC returned TDP2 inh -2, Tn7 DDE FP 6, UHRF1 MBD2 ctr -3, DDE Tn6 FP inh 5, MBD2 DNA inh 1 and LEDGF integ inh 0.
For O=C(N=C1SC2CS(=O)(=O)CC2N1CCc1ccccc1)C1CC1 (centres undefined) the results were TDP2 inh 3, Tn7 DDE FP -6, UHRF1 MBD2 ctr -2, DDE Tn6 FP inh 2, MBD2 DNA inh 1 and LEDGF integ inh -1.
`CCn1nc(C(=O)NNC(=O)c2ccccc2)c2ccccc2c1=O` gave TDP2 inh -16, Tn7 DDE FP -5, UHRF1 MBD2 ctr -1, DDE Tn6 FP inh -5, MBD2 DNA inh 24*, LEDGF integ inh 12, UHRF1 DNA bind 6 and MBD2 confirm 4.
For Cn1cc(C[C@H](NC(=O)OC(C)(C)C)C(=O)N[C@@H](CO)Cc2ccccc2)c2ccccc21 the results were TDP2 inh -5, Tn7 DDE FP 10, UHRF1 MBD2 ctr 2, DDE Tn6 FP inh -5, MBD2 DNA inh 26*, LEDGF integ inh 1, UHRF1 DNA bind 7 and MBD2 confirm 2.
For CCOc1cc(/C=C2\C(=O)N(CCc3ccc(OC)c(OC)c3)C(C)=C2C(=O)OC)ccc1O the results were TDP2 inh 12, Tn7 DDE FP 1, UHRF1 MBD2 ctr -8, DDE Tn6 FP inh 7, MBD2 DNA inh -4 and LEDGF integ inh 2.
`O=C(O)c1cc(-c2ccccc2)n(-c2ccccc2)n1` gave TDP2 inh -3, Tn7 DDE FP -5, UHRF1 MBD2 ctr 1, DDE Tn6 FP inh -14, MBD2 DNA inh 4 and LEDGF integ inh 4.
For COc1cccc(-c2cc(C(=O)NC3CCCC3)no2)c1 the results were TDP2 inh 8, Tn7 DDE FP 5, UHRF1 MBD2 ctr 1, DDE Tn6 FP inh 0, MBD2 DNA inh 16*, LEDGF integ inh -2, UHRF1 DNA bind 3 and MBD2 confirm 3.
CC(C)C[C@H]1COc2c(Cl)cccc2S(=O)(=O)N1Cc1cccc(Cl)c1 was read as TDP2 inh -6, Tn7 DDE FP 3, UHRF1 MBD2 ctr 0, DDE Tn6 FP inh 0, MBD2 DNA inh 1 and LEDGF integ inh 6.
For CCCCCCCCCCCCNC[C@@H]1CSCCS(=O)(=O)N1 the results were TDP2 inh 1, Tn7 DDE FP -1, UHRF1 MBD2 ctr 0, DDE Tn6 FP inh -3, MBD2 DNA inh -6 and LEDGF integ inh 2.
Screening CCOC(=O)c1[nH]ncc1CN1CCCC(C(=O)c2cccc3ccccc23)C1 (centres undefined) returned TDP2 inh -5, Tn7 DDE FP -5, UHRF1 MBD2 ctr 24*, DDE Tn6 FP inh -6, MBD2 DNA inh 14*, LEDGF integ inh -5, UHRF1 DNA bind 6 and MBD2 confirm 1.
For C=Cc1c(C)c2cc3[nH]c(cc4nc(cc5nc(cc1[nH]2)C(C)=C5CCC(=O)O)C(CCC(=O)O)=C4C)c(C)c3C=C the results were TDP2 inh 13, Tn7 DDE FP -1, UHRF1 MBD2 ctr 75*, DDE Tn6 FP inh 31*, MBD2 DNA inh 47*, LEDGF integ inh 85*, UHRF1 DNA bind 97* and MBD2 confirm 67*.
Screening COC(=O)C1=C(C)N(Cc2ccccc2C(F)(F)F)C(=NCc2ccccc2)NC1CCc1ccccc1 (centres undefined) returned TDP2 inh -9, Tn7 DDE FP -4, UHRF1 MBD2 ctr 2, DDE Tn6 FP inh -7, MBD2 DNA inh 7 and LEDGF integ inh 1.
`COc1cc2cc(C(=O)N(C)C3CCS(=O)(=O)C3)[nH]c2cc1OC` (centres undefined) gave TDP2 inh 4, Tn7 DDE FP -4, UHRF1 MBD2 ctr 2, DDE Tn6 FP inh 2, MBD2 DNA inh 15*, LEDGF integ inh 2, UHRF1 DNA bind 6 and MBD2 confirm 1.
For CCOP(=O)(CC(C(C)=O)C(O)c1ccccc1)OCC (centres undefined) the results were TDP2 inh 2, Tn7 DDE FP 14*, UHRF1 MBD2 ctr 3, DDE Tn6 FP inh 0, MBD2 DNA inh 2 and LEDGF integ inh 1.
Screening COC(=O)c1ccc(OCc2cc(=O)n3ccsc3n2)cc1 returned TDP2 inh -2, Tn7 DDE FP -2, UHRF1 MBD2 ctr -3, DDE Tn6 FP inh -2, MBD2 DNA inh 13*, LEDGF integ inh 4, UHRF1 DNA bind 11 and MBD2 confirm 6.
Screening Cc1cc(/C=N/NC(N)=S)c(C)n1-c1ccc(Br)cc1 returned TDP2 inh 5, Tn7 DDE FP -1, UHRF1 MBD2 ctr -9, DDE Tn6 FP inh -8, MBD2 DNA inh -3 and LEDGF integ inh 4.
`Cc1cccc(C)c1OCc1nnc(SCC(=O)O)n1-c1c(C)cccc1C` gave TDP2 inh 7, Tn7 DDE FP 7, UHRF1 MBD2 ctr 4, DDE Tn6 FP inh -7, MBD2 DNA inh -3 and LEDGF integ inh 0.
O=C(CCc1ccccc1)N[C@H]1[C@H](OC(=O)c2cnccn2)CCC[C@@]12C(=O)N(Cc1ccccc1)c1ccccc12 was read as TDP2 inh 6, Tn7 DDE FP -1, UHRF1 MBD2 ctr -2, DDE Tn6 FP inh -2, MBD2 DNA inh 0 and LEDGF integ inh 5.
Screening COc1ccc(CCNC(=O)c2cc(-c3ccco3)nc3ccccc23)cc1 returned TDP2 inh -7, Tn7 DDE FP 0, UHRF1 MBD2 ctr 21*, DDE Tn6 FP inh -8, MBD2 DNA inh 17*, LEDGF integ inh 9, UHRF1 DNA bind 15 and MBD2 confirm 11.
N=c1oc2cc(O)ccc2cc1C(=O)Nc1ccc(Cl)cc1 was read as TDP2 inh 0, Tn7 DDE FP -1, UHRF1 MBD2 ctr 3, DDE Tn6 FP inh 6, MBD2 DNA inh 14*, LEDGF integ inh -1, UHRF1 DNA bind 7 and MBD2 confirm 4.
